# Assay outcomes deposited in PubChem by several laboratories.
# TMEM16A inh: blocks the mouse calcium-activated chloride channel TMEM16A. Q8BHY3. HEK293 TMEM16A/YFP iodide influx fluorescence, ionomycin. normalized B-score (activity score, 25-100; higher = stronger inhibition) at 10 µM. hit rate 1.2% among 310,000. AID 588511;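 active = ratio plate-corrected score three or more library SD toward inhibition, starting fluorescence score within five deviations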;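 also: score derived from kinetic fluorescence span divided by baseline fluorescence per well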
# MIN6 prolif: inducers of beta-cell replication in MIN6 cells; MIN6 cells proliferation, ATPlite luminescence, 48 h; cells starved in 0.2% serum; 100% = growth in 10% serum; proliferation, % at 10 µM; hit rate 0.29% among 330,000;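 active = compounds whose signal lies at least 3.5 SD above the mean of all wells on their plate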;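 also: 0% = DMSO-treated cells in low-serum medium and 100% = 10% serum control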
# TMEM16A act: activates or potentiates the mouse TMEM16A chloride channel; HEK293 TMEM16A/YFP-H148Q/I152L, iodide quench fluorescence; hits give low values; hit rate 0.3% among 340,000; Q8BHY3; B-score at 10 µM;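 active = fluorescence-ratio B-score plate-corrected deviation score at least 3 library SD below zero, with starting fluorescence score within 5 deviations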;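 also: channel opened by trigger with iodide after compound preincubation; score built on the fluorescence ratio of max minus min over baseline; more negative score means more quench and so TMEM16A activation or potentiation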
# m5-HT2A agonist: activates the mouse 5-HT2A serotonin receptor; P35363; CHO-K1 mHTR2A beta-arrestin complementation, luminescence; percent of 30 µM serotonin response; activation, % at 7.6 µM; hit rate 0.66% among 360,000; AID 624169;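 active = activation above a run cutoff, the mean activation of all tested compounds plus 3 SD, cut at about 14% in these data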;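 also: 0% = plate median of compound wells and 100% = 30 µM serotonin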
# MC4R barr agon: human MC4R agonism via beta-arrestin; hit rate 0.98% among 360,000; activation, % at 8.9 µM; U2OS MC4R beta-arrestin complementation, luminescence; percent of melanotan II response, DMSO zero;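 active = activation above a per-plate cutoff, the mean activation of sample wells on that plate plus 3 SD, cut at about 8% in these data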
# Target sequence (P32245 whole entry, looked up): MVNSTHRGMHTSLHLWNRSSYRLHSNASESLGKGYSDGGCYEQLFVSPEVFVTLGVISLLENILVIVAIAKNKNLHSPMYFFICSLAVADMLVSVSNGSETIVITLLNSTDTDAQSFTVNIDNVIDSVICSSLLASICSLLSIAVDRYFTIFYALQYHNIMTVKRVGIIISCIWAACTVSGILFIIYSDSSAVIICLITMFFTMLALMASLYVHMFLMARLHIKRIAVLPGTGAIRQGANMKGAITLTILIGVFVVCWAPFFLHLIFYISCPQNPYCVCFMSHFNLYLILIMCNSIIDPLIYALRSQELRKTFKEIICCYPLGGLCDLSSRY
# MC4R antagonist: human MC4R antagonism in cAMP assay; MC4R-expressing cells, MTII-stimulated cAMP, LANCE TR-FRET; inhibition, % at 6.5 µM; P32245; hit rate 0.48% among 360,000; AID 540295;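 active = inhibition above its plate's cutoff, the mean of tested wells on that plate plus 3 SD, cut at about 29% in these data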;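 also: 0% = Melanotan II alone and 100% = Melanotan II plus saturating MCL0020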
#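 Material – human MC4R-expressing U2OS cells · Repeats – no replicates · Detection – TR-FRET with Eu-cAMP and labeled anti-cAMP, 671 nm · Times – compound 30 min, challenge 1 h, detection 1 h · Compound – single nominal compound dose of 6.5 µM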
# * marks the source's active call; other numbers are inactive results; i = inactive; · = no result given. Most compounds without a hit are left out; they make up all but 3.4% or so of the library.
SMILES,TMEM16A inh,MIN6 prolif,TMEM16A act,m5-HT2A agonist,MC4R barr agon,MC4R antagonist
Cc1c(C(=O)Nc2ccccn2)oc2ccccc12,i,-4,i,4,0,-6
Cc1ccc(S(=O)(=O)Nc2nc3ccccc3s2)cc1,i,-1,i,1,-1,7
CC1CC(Nc2ccccc2)c2ccccc2N1C(=O)c1ccco1 (stereo unspecified),i,-3,i,3,3,-3
COc1ccc(C(=O)OCC(=O)N(C)C2CCS(=O)(=O)C2)cc1Br (stereo unspecified),·,-7,i,1,-3,2
O=C1NC[C@H](CCCCN2C[C@H](Cc3ccc(O)cc3)N(CCc3ccc(O)cc3)C(=O)C2=O)N(Cc2ccccc2)C1=O,·,·,·,1,·,·
O=C(CN1CCOCC1)N/N=C/C=C/c1ccccc1,i,8.9*,i,2,1,-2
O=C(CNC(=O)c1cccc(F)c1)N/N=C/c1cccs1,i,-3,i,-9,-3,6
C#CCOCCOCCOCCNc1nc(N2CCN(C(=O)CCCCCCCCCCNC(=O)[C@H](CCCCN)n3cc(C[C@@H](C)CC)nn3)CC2)nc(N2CCN(C(=O)CCCCCCCCCCNC(=O)[C@@H]([C@H](C)O)n3cc(C)nn3)CC2)n1,i,-8,-18*,2,-1,44*
CCOC(=O)C(NC(=O)c1ccccc1Cl)(Nc1ccc(C)c(C)c1)C(F)(F)F (stereo unspecified),i,-2,i,-5,-1,8
CC(C)[C@@H](NC(=O)C1CCN(C(=O)[C@@H]2CCCN2C(=O)OC(C)(C)C)CC1)C(=O)NCc1ccc(F)cc1,i,-3,-24*,-4,-1,5
COc1ccc(N/C=C/C(=O)c2ccc(C)cc2)c([N+](=O)[O-])c1,i,-3,-7.2*,-2,4,26
COC(=O)C1CCC(=O)N1C(c1ccc(OC)cc1)c1cc(OC)c(OC)c(OC)c1 (stereo unspecified),·,·,i,0,-1,-12
CCOCC(=O)Nc1cccc(C(=O)OCC)c1,i,-2,i,1,0,4
Cc1ccc(N(C(=O)C(F)(F)F)C(C(=O)NC2CCCCC2)c2cccs2)cc1 (stereo unspecified),i,-2,i,-2,15*,11
O=C(CN(Cc1cccs1)C(=O)CNS(=O)(=O)c1ccc(Cl)cc1)NCC1CCCO1 (stereo unspecified),i,3,i,-1,1,-6
COc1ccc(N2C(=O)[C@@H]3[C@H](C2=O)[C@H]2C=CC=NN2[C@@H]3C(=O)Nc2ccc(Cl)cc2)cc1,i,-2,i,1,-2,29*
O=C(c1ccc(S(=O)(=O)NCc2ccco2)cc1)N1CCN(c2ccc(F)cc2)CC1,·,2,i,2,-1,-4
C=C(C)COc1ccc(-c2[nH]ncc2Oc2ccccc2OC)c(O)c1,i,-4,i,2,8.9*,17
O=C(Nc1ccccc1C(=O)N1CCN(c2cccc(Cl)c2)CC1)C1=CSCCO1,i,-1,-28*,2,-4,0
N#Cc1ccc(Nc2nc(-c3ccc(O)cc3O)cs2)cc1C(F)(F)F,·,-7,i,1,20*,13
CCOCCn1c(CN2CCN(c3ccc(OC)cc3)CC2)nc2c1c(=O)n(C)c(=O)n2C,i,-2,i,-1,3,10
COc1cccc(C(NC(C)=O)c2nc(-c3ccccc3C)cs2)c1 (stereo unspecified),·,·,·,-3,-3,2
O=C(COc1ccccc1)Nc1ccc(CSc2ccccc2)cc1,i,0,i,0,10*,11
CCOc1ccc2oc(C(=O)OCC(=O)N3CCCC(C)C3)c(C)c2c1 (stereo unspecified),·,-1,i,3,1,3
Cc1ccc(NC(=O)CN(C)C(=O)Cc2ccc(Cl)c(Cl)c2)cc1,i,-2,i,0,-1,5
SMILES,TMEM16A inh,MIN6 prolif,TMEM16A act,m5-HT2A agonist,MC4R barr agon,MC4R antagonist
Oc1cccc2ccc(Nc3ccccn3)nc12,i,-6,i,-14,8.7*,3
Cn1c(=O)nc2n(Cc3ccccc3)c3ccccc3cc-2c1=O,100*,1,i,5,-2,-8
CC(C)CN(C(=O)COC(=O)CCSc1ccc(Cl)cc1)c1c(N)n(Cc2ccccc2)c(=O)[nH]c1=O,·,·,·,-2,3,11
CC(=O)Nc1cccc(-c2ccnc3c2CC(C)(C(=O)Nc2ccc(Cl)cc2)O3)c1 (stereo unspecified),·,·,·,-1,-1,-20
CC1(c2ccc(Cl)cc2)NC(=O)N(CC(=O)N2CCN(C(=O)c3cccs3)CC2)C1=O (stereo unspecified),·,·,·,-3,-2,-2
Cn1cc(CNCc2cnc3ccccn23)c(-c2ccc(Oc3ccccc3)cc2)n1,i,-4,i,-7,0,7
C=C1[C@@H](O)[C@H](CC(C)C)N(Cc2ccccc2Br)S1(=O)=O,·,·,i,-3,5,9
COc1ccc(OC)c(S(=O)(=O)CC(O)COc2ccccc2Cl)c1 (stereo unspecified),i,-1,i,1,-1,9
O=[N+]([O-])c1nc2ccccc2[nH]1,·,·,i,-5,-1,2
COc1cc(N)c(Cl)cc1C(=O)OCC(=O)NC(=O)NCc1ccco1,·,-3,i,1,-1,12
Cc1cccc2c(C(=O)N3CCN(C(=O)c4ccco4)CC3)cc(-c3cccc(Br)c3)nc12,100*,-7,i,-8,0,9
COc1ccc(C(=O)Nc2ccc(S(=O)(=O)Nc3cc(C)nc(C)n3)cc2)cc1OC,i,0,-6.7*,-5,-3,9
O=C1C(=O)c2c(C(=O)c3ccccc3)coc2-c2ccccc21,i,-4,i,1,8.7*,-16
CCOC(=O)c1ccc(N/C=C\C(=O)c2cccc(OC)c2)cc1,i,-3,i,2,9.4*,-6
O=C(Cc1ccc2c(c1)OCCO2)c1c(O)cc(O)cc1O,i,-1,i,-4,0,-4
S=C(S)N1CCCC1,100*,-3,i,-1,2,0
CCC(=O)N1CCCc2cc(S(=O)(=O)CCC(=O)Nc3ccccc3C)ccc21,i,-2,i,-1,-3,-1
CC1CCN(S(=O)(=O)c2ccc3c(c2)CC(C)N3C(=O)C2CCC2)CC1 (stereo unspecified),25*,-4,i,-5,-4,1
CCCCNC(=O)CSc1nnc(-c2cccc(S(=O)(=O)N3CCOCC3)c2)o1,·,2,i,6,-1,10
O=C(COc1ccc(Cl)cc1Cl)Nc1ccc(Cl)cn1,i,-4,i,4,8,4
CN1CCN(CC(=O)N2CCn3c4c(c5cc(C6CCCCC6)ccc53)CCCC42)CC1 (stereo unspecified),i,-6,i,-6,27*,-5
